Reference: ChEMBL document CHEMBL4017489, “Design, Synthesis, and Evaluation of New Selective NM23-H2 Binders as c-MYC Transcription Inhibitors via Disruption of the NM23-H2/G-Quadruplex Interaction” (J Med Chem, 2017)
Activity calls are given as the source filed them. The rule behind the calls is not given here.

What was measured:
Mus musculus [1] = experiment: Toxicity in BALB/C nude mouse xenografted with human SiHa cells assessed as distress at 2.5 to 5 mg/kg, ip administered daily after 3 weeks; type: organism-based; details: in vivo, 504 h
Summary of the method: (§1)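 SiHa cells implanted in the right armpit of BALB/c nu/nu mice. At approximately 50 mm3, mice randomized (n = 8/group) to vehicle, compound 2.5 or 5.0 mg/kg, or doxorubicin 1.0 mg/kg, given ip daily for 3 weeks. Body weight and signs of pain, distress or discomfort monitored; tumors excised and weighed. Data given as mean ± SEM, t test against vehicle.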

[2] = Induction of apoptosis in mouse primary mesangial cells at 0.5 to 2 uM after 48 hrs by Annexin V-FITC/propidium iodide based flow cytometric analysis; details: primary mesangial cell
Summary of the method: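 Primary cultured mouse mesangial cells treated at the same concentrations as SiHa cells. Stained with annexin V-FITC and PI and analysed by flow cytometry.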

SiHa [3] = experiment: Induction of apoptosis in human SiHa cells assessed as early apoptotic cells at 1 uM after 48 hrs by Annexin V-FITC/propidium iodide based flow cytometric analysis (reference value: 1.4 %); type: functional
SiHa [4] = experiment: Cell cycle arrest in human SiHa cells assessed as accumulation at sub-G1 phase at 2 uM after 36 hrs by propidium iodide staining based flow cytometry relative to control; type: functional
Summary of the method: (§2)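 SiHa cells (2.0 × 10^5 per well) plated 24 h, then exposed to 2 μM compound or left untreated for 3, 6, 9, 12, 24, 36 or 48 h. Cells washed in PBS, fixed overnight in ice-cold 70% ethanol, treated with 20 μg/mL RNase A for 30 min at 37 °C, stained with PI, and read by flow cytometry at 488 nm. Phase percentages compared with untreated control; at least three experiments.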

SiHa [5] = experiment: Cell cycle arrest in human SiHa cells assessed as accumulation at G0/G1 phase at 2 uM after 3 hrs by propidium iodide staining based flow cytometry (reference value: 48%); type: functional
Summary of the method: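 SiHa cells plated 24 h, treated at 2 μM for 3–48 h; fixed in ice-cold 70% ethanol overnight, RNase A 20 μg/mL 37 °C 30 min, PI-stained, flow cytometry at 488 nm; phase percentages quantified; at least three experiments.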

[6] = Antiproliferative activity against mouse primary mesangial cells at 0.5 to 2 uM up to 100 hrs by real-time cellular activity assay; type: cell-based; details: primary mesangial cell
Summary of the method: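 Impedance-based real-time cell analysis at 37 °C, 5% CO2: 100 μL of 20 000 cells/mL added over medium background, settled 20 min, dosed after 24 h; read every 2 min for 2 h, then every 15 min to end; three repeats.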

SiHa [7] = experiment: Down regulation of CDK4 expression in human SiHa cells at 0.5 to 2 uM after 24 to 48 hrs by Western blot analysis; type: functional, cell-based
Summary of the method: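 SiHa cells (2.0 × 10^5) treated with compound at various concentrations for 24 or 48 h, then lysed at 4 °C. Protein measured by BCA; 30 μg run on 10% SDS-PAGE and transferred to nitrocellulose. Membranes blocked in 5% milk, probed with primary antibodies overnight at 4 °C, then HRP secondary for 2 h, and detected by chemiluminescence. Bands quantified by densitometry; at least three experiments.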

[8] = target: T1, Nucleoside diphosphate kinase B (Homo sapiens, UniProt P22392); experiment: Binding affinity to NM23-H2 (unknown origin) by SPR analysis
Mus musculus [9] = experiment: Toxicity in BALB/C nude mouse xenografted with human SiHa cells assessed as change in body weight at 2.5 to 5 mg/kg, ip administered daily after 3 weeks; type: organism-based; details: in vivo, 504 h; summary of the method: as §1
SiHa [10] = experiment: Induction of apoptosis in human SiHa cells assessed as late apoptotic cells at 1 uM after 48 hrs by Annexin V-FITC/propidium iodide based flow cytometric analysis (reference value: 0.7 %); type: functional
SiHa [11] = experiment: Induction of apoptosis in human SiHa cells assessed as necrotic cells at 0.5 uM after 48 hrs by Annexin V-FITC/propidium iodide based flow cytometric analysis (reference value: 0.3%); type: functional
SiHa [12] = experiment: Induction of apoptosis in human SiHa cells assessed as increase in cleaved caspase-3 level after 48 hrs by Western blot analysis; type: functional, cell-based
Summary of the method: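 SiHa cells treated with 0, 0.5, 1.0 or 2.0 μM for 48 h and lysed for total protein. Caspase-3, cleaved caspase-3, PARP and cleaved PARP detected by Western blot (30 μg protein, 10% SDS-PAGE, HRP chemiluminescence). Bands quantified by densitometry; at least three experiments.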

[13] = target: T1, Nucleoside diphosphate kinase B; experiment: Binding affinity to N-terminal NT-647-NHS labeled NM23-H2 (unknown origin) after 30 mins by MST analysis
Summary of the method: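 NM23-H2 N-terminally labeled with RED-NHS dye (20 μM protein, 30 min dark, RT), free dye removed; 200 nM labeled protein with compound from 500 μM, 16 twofold steps, 30 min RT in 50 mM Tris-HCl pH 7.4, 150 mM NaCl, 10 mM MgCl2, 0.05% Tween-20; KD at half-plateau.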

[14] = target: T2, Nucleoside diphosphate kinase B (Homo sapiens, UniProt P22392, H118F); experiment: Binding affinity to NM23-H2 H118F mutant (unknown origin) by SPR analysis
[15] = target: T2, Nucleoside diphosphate kinase B; experiment: Binding affinity to N-terminal NT-647-NHS labeled NM23-H2 H118F mutant (unknown origin) after 30 mins by MST analysis
SiHa [16] = experiment: Cell cycle arrest in human SiHa cells assessed as accumulation at sub-G1 phase at 2 uM after 48 hrs by propidium iodide staining based flow cytometry relative to control; type: functional; summary of the method: as §2
[17] = system: Nucleoside diphosphate kinase B (Homo sapiens), P22392 [F60A]; experiment: Binding affinity to NM23-H2 F60A mutant (unknown origin) up to 50 uM by SPR analysis
SiHa [18] = experiment: Cell cycle arrest in human SiHa cells assessed as accumulation at G2/M phase at 2 uM after 36 hrs by propidium iodide staining based flow cytometry (reference value: 39 %); type: functional; summary of the method: as §2
[19] = target: T3, Nucleoside diphosphate kinase B (Homo sapiens, UniProt P22392, G113F); experiment: Binding affinity to NM23-H2 G113F mutant (unknown origin) by SPR analysis
[20] = target: T3, Nucleoside diphosphate kinase B; experiment: Binding affinity to N-terminal NT-647-NHS labeled NM23-H2 G113F mutant (unknown origin) after 30 mins by MST analysis
SiHa [21] = experiment: Antitumor activity against human SiHa cells xenografted in BALB/C nude mouse assessed as tumor growth inhibition at 2.5 to 5 mg/kg, ip administered daily; type: functional, organism-based; details: TDE = time-dependent effect
Summary of the method: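 SiHa cells implanted in the right armpit of BALB/C-nu/nu mice. At a tumour size of about 50 mm3, mice were randomised (n = 8/group) to vehicle, 2.5 or 5.0 mg/kg compound, or doxorubicin 1.0 mg/kg, given ip daily for 3 weeks. Tumour volume was followed, then tumours were excised and weighed and body weight recorded. Mean ± SEM, t test against vehicle.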

SiHa [22] = experiment: Cell cycle arrest in human SiHa cells assessed as accumulation at S phase at 2 uM after 12 hrs by propidium iodide staining based flow cytometry (reference value: 13 %); type: functional; summary of the method: as §2
SiHa [23] = experiment: Induction of apoptosis in human SiHa cells assessed as early apoptotic cells at 0.5 uM after 48 hrs by Annexin V-FITC/propidium iodide based flow cytometric analysis (reference value: 1.4 %); type: functional

T3 sequence (P22392 whole entry G113F): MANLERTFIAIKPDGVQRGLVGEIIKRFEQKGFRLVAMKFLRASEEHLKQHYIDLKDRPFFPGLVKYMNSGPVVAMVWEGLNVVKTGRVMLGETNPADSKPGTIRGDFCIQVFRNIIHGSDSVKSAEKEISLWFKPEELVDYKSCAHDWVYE
T2 sequence (P22392 whole entry H118F): as the sequence (P22392 whole entry G113F) above, with F113G, H118F counted along it
T1 sequence (P22392 whole entry): as the sequence (P22392 whole entry G113F) above, with F113G counted along it
Sequence of Nucleoside diphosphate kinase B (Homo sapiens), P22392 [F60A] (P22392 whole entry F60A): as the sequence (P22392 whole entry G113F) above, with F60A, F113G counted along it

Kd [8]: 3.1 µM
Kd [13]: 2000 nM
Kd [14]: 47 µM
Kd [15]: 7.7 µM
Activity [17]: inactive
Kd [19]: 15.5 µM
Kd [20]: 13.5 µM
SMILES: CN(C)CCCNc1cc2nc3n(c(=O)c2cc1F)CC/C3=C\c1ccc(OCc2ccccc2)cc1O
Activity (Mus musculus [1]): Non-Toxic
Activity [2]: Non-Toxic
Activity (SiHa [3]): 80.7%
Activity (SiHa [4]): 99%
Activity (SiHa [5]): 51%
Activity [6]: Non-Toxic
Activity (SiHa [7]): Active
Activity (Mus musculus [9]): Non-Toxic
Activity (SiHa [10]): 10.6%
Activity (SiHa [11]): 0.3%
Activity (SiHa [12]): Dose-dependent effect
Activity (SiHa [16]): 100%
Activity (SiHa [18]): 0%
TGI (SiHa [21]): Tde
Activity (SiHa [22]): 11%
Activity (SiHa [23]): 11.8%
